Laboratory results taken from article PMC8441110 (Computational and Structural Biotechnology Journal, 2021).
Where no end group is shown, it is not given here.

Assays:
[1] = system: Staphylococcus aureus (S. aureus) (NCTC 10788); assay: MIC/MBC determination; format: cell-based; settings: 37 °C, 20 h; for MBC: 10 µl from MIC wells on MHA, no colony growth; for MIC: MHB, 5 × 10^5 CFU/ml, read at 550 nm
In short: (§1)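 Bacteria grown overnight at 37 °C in MHB and diluted to 5 × 10^5 CFU/ml. Peptide stocks in PBS, two-fold from 51200 µM to 100 µM, added 1 µl per 99 µl suspension. Norfloxacin (20 mg/l) was the positive control. After 20 h at 37 °C, OD 550 nm read; MIC = no apparent growth. For MBC, 10 µl from MIC and higher wells spotted on MHA, 37 °C 20 h; lowest without colonies.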

[2] = system: Escherichia coli (E. coli) (ATCC 8739); assay: MIC/MBC determination; format: cell-based; settings: 37 °C, 20 h; for MBC: 10 µl from MIC wells on MHA, no colony growth; for MIC: MHB, 5 × 10^5 CFU/ml, read at 550 nm
In short: as §1

MRSA (NCTC 12493) [3] = assay: MIC/MBC determination; format: cell-based, Methicillin-resistant Staphylococcus aureus; settings: 37 °C, 20 h; for MBC: 10 µl from MIC wells on MHA, no colony growth; for MIC: MHB, 5 × 10^5 CFU/ml, read at 550 nm
In short: as §1

[4] = system: Klebsiella pneumoniae (K. pneumoniae) (ATCC 43816); assay: MIC/MBC determination; format: cell-based; settings: 37 °C, 20 h; for MBC: 10 µl from MIC wells on MHA, no colony growth; for MIC: MHB, 5 × 10^5 CFU/ml, read at 550 nm
In short: as §1

[5] = system: Enterococcus faecium (E. faecium) (NTCC-12697); assay: MIC/MBC determination; format: cell-based; settings: 37 °C, 20 h; for MBC: 10 µl from MIC wells on MHA, no colony growth; for MIC: MHB, 5 × 10^5 CFU/ml, read at 550 nm
In short: as §1

[6] = system: Pseudomonas aeruginosa (P. aeruginosa) (ATCC 9027); assay: MIC/MBC determination; format: cell-based; settings: 37 °C, 20 h; for MBC: 10 µl from MIC wells on MHA, no colony growth; for MIC: MHB, 5 × 10^5 CFU/ml, read at 550 nm
In short: as §1

MRSA (BO38 V1S1 A) = assay: MIC/MBC determination; format: cell-based, Methicillin-resistant Staphylococcus aureus; settings: 37 °C, 20 h; for MBC: 10 µl from MIC wells on MHA, no colony growth; for MIC: MHB, 5 × 10^5 CFU/ml, read at 550 nm
In short: as §1

MRSA (BO42 V2E1 A) = assay: MIC/MBC determination; format: cell-based, Methicillin-resistant Staphylococcus aureus; settings: 37 °C, 20 h; for MBC: 10 µl from MIC wells on MHA, no colony growth; for MIC: MHB, 5 × 10^5 CFU/ml, read at 550 nm
In short: as §1

MRSA (ATCC BAA 1707) = assay: MIC/MBC determination; format: cell-based, Methicillin-resistant Staphylococcus aureus; settings: 37 °C, 20 h; for MBC: 10 µl from MIC wells on MHA, no colony growth; for MIC: MHB, 5 × 10^5 CFU/ml, read at 550 nm
In short: as §1

S. aureus (NCTC 10788) = assay: Condition sensitivity assay; format: cell-based, Staphylococcus aureus
MRSA (NCTC 12493) [7] = assay: Condition sensitivity assay; format: cell-based, Methicillin-resistant Staphylococcus aureus
[8] = system: human keratinocyte cell line HaCaT; assay: Lactate dehydrogenase; format: cell-based; settings: HaCaT cells, 100 μM peptide, 24 h, compared to the positive control
In short: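 Peptide added at 100 µM to 1 µM for 24 h. Lysis buffer gave maximum LDH; after 45 min, supernatant reacted 30 min dark at room temperature, then stopped. Absorbance read at 490 and 680 nm. Release expressed as percent of 1% Triton X-100, PBS negative; nine replicates from three experiments, mean ± SEM.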

| Substance | MBC [1] [µM] | MIC [1] [µM] | MBC [2] [µM] | MIC [2] [µM] | MBC (MRSA (NCTC 12493) [3]) [µM] | MIC (MRSA (NCTC 12493) [3]) [µM] | MBC [4] [µM] | MIC [4] [µM] | MBC [5] [µM] | MIC [5] [µM] | MBC [6] [µM] | MIC [6] [µM] | MBC (MRSA (BO38 V1S1 A)) [µM] | MIC (MRSA (BO38 V1S1 A)) [µM] | MBC (MRSA (BO42 V2E1 A)) [µM] | MIC (MRSA (BO42 V2E1 A)) [µM] | MBC (MRSA (ATCC BAA 1707)) [µM] | MIC (MRSA (ATCC BAA 1707)) [µM] | MIC (S. aureus (NCTC 10788); MHB with 6 μM NH4Cl) [µM] | MIC (S. aureus (NCTC 10788); MHB with 1 mM MgCl2) [µM] | also measured |
| --- | --- | --- | --- | --- | --- | --- | --- | --- | --- | --- | --- | --- | --- | --- | --- | --- | --- | --- | --- | --- | --- |
| GVIFNALK-NH2 [GV8] | > 512 | > 512 | > 512 | > 512 | > 512 | > 512 | > 512 | > 512 | > 512 | > 512 | > 512 | > 512 | > 512 | > 512 | > 512 | > 512 | > 512 | > 512 | – | – | – |
| GVIFNALKGVAK-NH2 [GV12] | > 512 | > 512 | > 512 | > 512 | > 512 | > 512 | > 512 | > 512 | > 512 | > 512 | > 512 | > 512 | > 512 | > 512 | > 512 | > 512 | > 512 | > 512 | – | – | – |
| TVAAQLLKKAR-NH2 [GV11] | > 512 | > 512 | > 512 | > 512 | > 512 | > 512 | > 512 | > 512 | > 512 | > 512 | > 512 | > 512 | > 512 | > 512 | > 512 | > 512 | > 512 | > 512 | – | – | – |
| GVIFNALKGVAKTVAAQLLK-NH2 [GV20] | 8 | 4 | 32 | 8 | 8 | 8 | 64 | 32 | 64 | 16 | 64 | 32 | 32 | 16 | 64 | 32 | 32 | 16 | 4 | 4 | MIC (S. aureus (NCTC 10788); MHB with 2.5 mM CaCl2): 4 µM; MIC (S. aureus (NCTC 10788); MHB with 4 mM FeCl3): 4 µM; MIC (S. aureus (NCTC 10788); MHB with 4.5 mM KCl): 8 µM; MIC (S. aureus (NCTC 10788); MHB with 8 mM ZnCl2): 4 µM; MIC (S. aureus (NCTC 10788); MHB with 150 mM NaCl): 4 µM; MIC (S. aureus (NCTC 10788); MHB with 10% horse serum): 8 µM; MIC (S. aureus (NCTC 10788); PBS (no added salt)): 4 µM; MIC (MRSA (NCTC 12493) [7]; MHB with 6 μM NH4Cl): 8 µM; MIC (MRSA (NCTC 12493) [7]; MHB with 1 mM MgCl2): 8 µM; MIC (MRSA (NCTC 12493) [7]; MHB with 2.5 mM CaCl2): 16 µM; MIC (MRSA (NCTC 12493) [7]; MHB with 4 mM FeCl3): 8 µM; MIC (MRSA (NCTC 12493) [7]; MHB with 4.5 mM KCl): 16 µM; MIC (MRSA (NCTC 12493) [7]; MHB with 8 mM ZnCl2): 8 µM; MIC (MRSA (NCTC 12493) [7]; MHB with 150 mM NaCl): 8 µM; MIC (MRSA (NCTC 12493) [7]; MHB with 10% horse serum): 16 µM; MIC (MRSA (NCTC 12493) [7]; PBS (no added salt)): 8 µM |
| GVIFNALKGVAKTVAAQLLKK-NH2 [GV21] | 4 | 2 | 8 | 4 | 4 | 4 | 16 | 16 | 8 | 4 | 16 | 16 | 8 | 8 | 16 | 8 | 8 | 4 | 2 | 2 | LDH release rate (maximum) [8]: 22.36%; MIC (S. aureus (NCTC 10788); MHB with 2.5 mM CaCl2): 2 µM; MIC (S. aureus (NCTC 10788); MHB with 4 mM FeCl3): 2 µM; MIC (S. aureus (NCTC 10788); MHB with 4.5 mM KCl): 2 µM; MIC (S. aureus (NCTC 10788); MHB with 8 mM ZnCl2): 2 µM; MIC (S. aureus (NCTC 10788); MHB with 150 mM NaCl): 2 µM; MIC (S. aureus (NCTC 10788); MHB with 10% horse serum): 2 µM; MIC (S. aureus (NCTC 10788); PBS (no added salt)): 2 µM; MIC (MRSA (NCTC 12493) [7]; MHB with 6 μM NH4Cl): 4 µM; MIC (MRSA (NCTC 12493) [7]; MHB with 1 mM MgCl2): 4 µM; MIC (MRSA (NCTC 12493) [7]; MHB with 2.5 mM CaCl2): 4 µM; MIC (MRSA (NCTC 12493) [7]; MHB with 4 mM FeCl3): 4 µM; MIC (MRSA (NCTC 12493) [7]; MHB with 4.5 mM KCl): 4 µM; MIC (MRSA (NCTC 12493) [7]; MHB with 8 mM ZnCl2): 4 µM; MIC (MRSA (NCTC 12493) [7]; MHB with 150 mM NaCl): 4 µM; MIC (MRSA (NCTC 12493) [7]; MHB with 10% horse serum): 4 µM; MIC (MRSA (NCTC 12493) [7]; PBS (no added salt)): 4 µM |
| GVIFNALKGVAKTVAAQLLKKAR-NH2 [GV23] | 16 | 2 | 8 | 4 | 2 | 2 | 64 | 32 | 16 | 16 | 16 | 16 | 8 | 2 | 8 | 8 | 8 | 8 | 2 | 2 | MIC (S. aureus (NCTC 10788); MHB with 2.5 mM CaCl2): 2 µM; MIC (S. aureus (NCTC 10788); MHB with 4 mM FeCl3): 2 µM; MIC (S. aureus (NCTC 10788); MHB with 4.5 mM KCl): 2 µM; MIC (S. aureus (NCTC 10788); MHB with 8 mM ZnCl2): 2 µM; MIC (S. aureus (NCTC 10788); MHB with 150 mM NaCl): 2 µM; MIC (S. aureus (NCTC 10788); MHB with 10% horse serum): 2 µM; MIC (S. aureus (NCTC 10788); PBS (no added salt)): 2 µM; MIC (MRSA (NCTC 12493) [7]; MHB with 6 μM NH4Cl): 4 µM; MIC (MRSA (NCTC 12493) [7]; MHB with 1 mM MgCl2): 4 µM; MIC (MRSA (NCTC 12493) [7]; MHB with 2.5 mM CaCl2): 2 µM; MIC (MRSA (NCTC 12493) [7]; MHB with 4 mM FeCl3): 2 µM; MIC (MRSA (NCTC 12493) [7]; MHB with 4.5 mM KCl): 2 µM; MIC (MRSA (NCTC 12493) [7]; MHB with 8 mM ZnCl2): 2 µM; MIC (MRSA (NCTC 12493) [7]; MHB with 150 mM NaCl): 2 µM; MIC (MRSA (NCTC 12493) [7]; MHB with 10% horse serum): 2 µM; MIC (MRSA (NCTC 12493) [7]; PBS (no added salt)): 2 µM |
